Source: ChEMBL document CHEMBL1132598, “Synthesis, corticotropin-releasing factor receptor binding affinity, and pharmacokinetic properties of triazolo-, imidazo-, and pyrrolopyrimidines and -pyridines” (J Med Chem, 1999)

Assays:
Rattus norvegicus = test: The Plasma area under the compound concentration -time curve was measured in rats after oral administration of 1 mg/kg dose; type: ADME, organism-based; parameters: dose 1 mg/kg, route oral; details: in vivo
Summary of the method: (§1)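 Rats were given a single 1 mg/kg oral dose, as a 0.25% methylcellulose suspension or as a solution in EtOH/PG (20:80). Animals were sacrificed at 30 min and 1, 2, 4, 8 and 16 h, with blood collected into EDTA. Plasma was separated by centrifugation and extracted liquid–liquid. Analysis was by LC/MS/MS. Each value is a single determination or the average of two.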

[1] = biological target: T1, Corticotropin-releasing factor receptor 1 (Homo sapiens, UniProt P34998); test: Binding affinity to recombinant human Corticotropin releasing factor receptor 1 (hCRF1) expressed in 293EBNA cells; type: cell-based
T1 sequence (P34998 whole entry): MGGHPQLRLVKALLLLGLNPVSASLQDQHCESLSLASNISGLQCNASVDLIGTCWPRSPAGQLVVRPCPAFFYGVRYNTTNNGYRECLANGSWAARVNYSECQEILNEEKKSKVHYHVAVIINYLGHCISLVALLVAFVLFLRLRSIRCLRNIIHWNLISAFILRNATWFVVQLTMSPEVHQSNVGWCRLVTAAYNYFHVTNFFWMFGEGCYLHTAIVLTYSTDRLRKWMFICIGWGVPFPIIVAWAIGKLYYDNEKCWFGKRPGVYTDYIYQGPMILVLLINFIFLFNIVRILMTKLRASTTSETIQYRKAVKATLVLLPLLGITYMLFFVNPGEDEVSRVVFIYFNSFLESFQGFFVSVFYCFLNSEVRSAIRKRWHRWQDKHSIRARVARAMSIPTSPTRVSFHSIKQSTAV

[2] = The Peak plasma concentration was measured in rats after oral administration of 1 mg/kg dose; type: ADME, organism-based; parameters: dose 1 mg/kg, route oral; details: rat; summary of the method: as §1
[3] = Oral bioavailability in rat (dose 1 mg/kg); type: ADME, organism-based; details: in vivo; summary of the method: as §1
[4] = The Elimination half-life was measured in dogs after intravenous administration of 1 mg/kg dose; type: ADME, organism-based, Canis lupus familiaris; parameters: dose 1 mg/kg, route intravenous; details: dog, in vivo
Summary of the method: (§2)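 Dogs (n = 4–6) received 1 mg/kg iv in an ethanol/PEG-based cosolvent vehicle. Plasma was extracted liquid–liquid and quantified by LC/MS/MS. Clearance, steady-state volume and elimination half-life were derived from the concentration–time curves.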

Canis familiaris = test: The Plasma area under the compound concentration -time curve was measured in dogs after oral administration of 1 mg/kg dose; type: ADME, organism-based, Canis lupus familiaris; parameters: dose 1 mg/kg, route oral; details: dog, in vivo
[5] = The Brain concentration compared to plasma concentration in rats at steady state after intravenous infusion; details: rat, brain and plasma, read-out: B/P
[6] = The clearance was measured in dogs after intravenous administration of 1 mg/kg dose; type: ADME, organism-based, Canis lupus familiaris; parameters: dose 1 mg/kg, route intravenous; details: dog, in vivo; summary of the method: as §2
[7] = The time reach to maximum Peak plasma concentration was measured in dogs after oral administration of 1 mg/kg dose; type: ADME, organism-based, Canis lupus familiaris; parameters: dose 1 mg/kg, route oral; details: dog
[8] = The volume of distribution at steady state was measured in dogs after intravenous administration of 1 mg/kg dose; type: ADME, organism-based, Canis lupus familiaris; parameters: dose 1 mg/kg, route intravenous; details: dog, in vivo, read-out: Vss; summary of the method: as §2
[9] = The Peak plasma concentration was measured in dogs after oral administration of 1 mg/kg dose; type: ADME, organism-based, Canis lupus familiaris; parameters: dose 1 mg/kg, route oral; details: dog
[10] = Oral bioavailability in dog (dose 1 mg/kg); type: ADME, organism-based, Canis lupus familiaris; details: in vivo

Compound	AUC T (Rattus norvegicus) [µM·h]	Ki [1] [nM]	Cmax [2] [nM]	bioavailability [3] [%]	other results
CCC(COC)Oc1nc(C)nc2c1nnn2-c1ccc(C(C)C)cc1Br (configuration not stated)	0.021	1.9	5.9	6	
CCC(COC)Nc1nc(C)nc2c1nnn2-c1ccc(C(C)C)cc1Br (stereo in doubt; 4x)	0.146	6.1	30.7	21	half-life [4]: 19 h; AUC T (Canis familiaris): 3.14 µM·h; Kp [5]: 0.6; clearance [6]: 7.38 mL/min/kg; Tmax [7]: 0.5 h; Vd [8]: 10.1 L/kg; Cmax [9]: 546 nM; bioavailability [10]: 53.1%
COCCN(Cc1ccccc1)c1nc(C)nc2c1nnn2-c1ccc(C(C)C)cc1Br	0.137	5	12.5	15.5	half-life [4]: 46.7 h; AUC T (Canis familiaris): 0.366 µM·h; Kp [5]: 0.2; clearance [6]: 8.72 mL/min/kg; Tmax [7]: 0.8 h; Vd [8]: 24.7 L/kg; Cmax [9]: 39 nM; bioavailability [10]: 7.3%
COCCN(CCOC)c1nc(C)nc2c1nnn2-c1ccc(C(C)C)cc1Br	0.098		30	17	half-life [4]: 33.2 h; AUC T (Canis familiaris): 0.914 µM·h; Kp [5]: 0.6; clearance [6]: 7.97 mL/min/kg; Tmax [7]: 0.67 h; Vd [8]: 15.6 L/kg; Cmax [9]: 308 nM; F [10]: 30.7%
CCC(CCOC)Nc1nc(C)nc2c1ncn2-c1ccc(C(C)C)cc1Br (configuration not stated)	0.03	8	19.9	7	
CCCCN(CC)c1nc(C)nc2c1nnn2-c1ccc(C(C)C)cc1Br	0.471	7.5	49.2	26.5	half-life [4]: 26 h; AUC T (Canis familiaris): 0.824 µM·h; clearance [6]: 9.25 mL/min/kg; Tmax [7]: 1.25 h; Vd [8]: 7.54 L/kg; Cmax [9]: 141 nM; bioavailability [10]: 18.4%
CCC(CC)Nc1nc(C)nc2c1nnn2-c1c(C)cc(C)cc1C		5.7			
CCCCN(CC)c1nc(C)nc2c1nc(C)n2-c1c(Cl)cc(OC)cc1OC		3.5			
COCCN(CCOC)c1nc(C)nc2c1ncn2-c1ccc(C(C)C)cc1Br		5.9			
CCCC(CN(C)C)Nc1nc(C)nc2c1nnn2-c1ccc(C(C)C)cc1Br (configuration not stated)		38.7			
Cc1nc(NC2CCCC2)c2nnn(-c3ccc(C(C)C)cc3Br)c2n1		120			
CCCCN(CC)c1ncnc2c1nnn2-c1ccc(C(C)C)cc1Br		287			
CCC(COC)Nc1nc(C)nc2c1nnn2-c1c(C)cc(C)cc1C (configuration not stated)		59.4			
COCC(COC)N(C)c1nc(C)nc2c1nnn2-c1ccc(C(C)C)cc1Br		21.3			
